The source made the active and inactive calls.
Key:
Plasmodium falciparum [1] = assay: Antimalarial activity against chloroquine-resistant Plasmodium falciparum W2 gametocytes (stage 2 & 3); type: functional, organism-based
Method in brief: (§1)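 W2 gametocyte cultures treated with 50 mM N-acetyl-D-glucosamine for 3 or 5 days to remove asexual forms. Young (7-day) or old (13-day) cultures exposed to drug dilutions for 48 h. Giemsa thin films made and gametocytes counted per 6,000–10,000 erythrocytes. Mean of three independent experiments.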

Plasmodium falciparum [2] = assay: Antimalarial activity against chloroquine-resistant Plasmodium falciparum W2 gametocytes (stage 4 & 5); type: functional, organism-based; method in brief: as §1
Plasmodium falciparum [3] = assay: Antimalarial activity against chloroquine-resistant Plasmodium falciparum W2 asexual […]; type: functional, organism-based
[4] = Cytotoxicity against human HCT cells assessed as [3H]thymidine incorporation; type: cell-based
Method in brief: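 HCT human colorectal tumour cells grown with 10% fetal calf serum and harvested with 0.05% trypsin-EDTA. Plated at 15 × 10^3 cells/well with drug dilutions.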

[5] = tested on: Plasmodium yoelii nigeriensis; assay: Antimalarial activity against Plasmodium yoelii nigeriensis infected subcutaneously dosed mice (Mus musculus); type: functional; details: for ED50 / ED90: Plasmodium yoelii, sc
Method in brief: (§2)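 Four-day suppressive test with P. yoelii nigeriensis: infected mice given drug once daily for four consecutive days p.o. or s.c. (DMSO vehicle, chloroquine in 0.9% NaCl). Parasitemia compared with untreated controls. Cure was defined as no parasites detected after 60 days, with CD50 taken as the dose curing 50% of mice.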

[6] = tested on: Plasmodium vinckei petteri; assay: Antimalarial activity against Plasmodium vinckei petteri infected intraperitoneally dosed Swiss Albino mice (Mus musculus); type: functional
Method in brief: (§3)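 Four-day suppressive test: groups of five female Swiss albino mice infected i.p. on day 0 with 2 × 10^7 parasitized red cells, then dosed once daily for 4 days (i.p., p.o. or s.c.; DMSO vehicle, chloroquine in 0.9% NaCl). Parasitemia read on day 4 vs untreated controls; ED50/ED90 as % growth inhibition; CD50/CD90 = cure (no parasites at 60 days).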

[7] = tested on: Plasmodium vinckei petteri; assay: Antimalarial activity against Plasmodium vinckei petteri infected mice (Mus musculus) at 5 mg/kg/day, peroral administered 4 days after infection for 4 days; type: functional, organism-based
Method in brief: (§4)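 Established-infection test: mice infected with 10^6 P. vinckei petteri on day 0 and left untreated until day 4. Then dosed p.o. by gavage once daily in DMSO for 4 days (days 4–7). Thin blood smears taken daily before and after treatment, with follow-up for recrudescence to 60 days.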

Plasmodium falciparum [8] = assay: Antimalarial activity against chloroquine-sensitive Plasmodium falciparum F32; type: functional, organism-based
Method in brief: (§5)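 Asexual P. falciparum grown in culture at 37°C under 5% CO2 and exposed to drug dilutions for 48 h. Growth inhibition measured by radioactive micromethod. IC50 read graphically from concentration vs % growth inhibition; mean of at least three independent experiments.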

[9] = Ratio of IC50 for HCT cells to IC50 for Plasmodium falciparum; type: functional
Plasmodium falciparum [10] = assay: Antimalarial activity against chloroquine-resistant Plasmodium falciparum FcM29; type: functional, organism-based; method in brief: as §5
Plasmodium falciparum [11] = assay: Antimalarial activity against chloroquine-resistant Plasmodium falciparum FcB1; type: functional, organism-based; method in brief: as §5
[12] = tested on: Plasmodium vinckei petteri; assay: Antimalarial activity against Plasmodium vinckei petteri infected orally dosed Swiss Albino mice (Mus musculus); type: functional; method in brief: as §3
[13] = tested on: Plasmodium vinckei petteri; assay: Antimalarial activity against Plasmodium vinckei petteri infected subcutaneously dosed Swiss Albino mice (Mus musculus); type: functional; method in brief: as §3
Plasmodium falciparum [14] = assay: Growth inhibition after 6 hrs in chloroquine-resistant Plasmodium falciparum FcB1; type: functional, organism-based; details: FcB1, 6 h
Method in brief: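 Plasmion-synchronized FcB1 parasites plated at ring stage and exposed to drug during successive 6-h windows of the erythrocytic cycle (one plate per period). Artemisinin tested at 7, 14, 28 nM; chloroquine at 120, 163, 232 nM; trioxaquine at 11.5, 23, 46 nM. Dilutions prepared daily.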

[15] = tested on: Plasmodium yoelii nigeriensis; assay: Antimalarial activity against Plasmodium yoelii nigeriensis infected mice (Mus musculus) by oral dose; type: functional; method in brief: as §2
[16] = Ratio of LD50 for Swiss mice (Mus musculus) to ED50 for Plasmodium vinckei petteri infected mice (Mus musculus); type: functional
Method in brief: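 Therapeutic index: LD50 (healthy Swiss mice, observed 60 days) divided by ED50 from the 4-day P. vinckei petteri suppressive test.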

[17] = tested on: Plasmodium vinckei petteri; assay: Antimalarial activity against Plasmodium vinckei petteri infected mice (Mus musculus) at 13 mg/kg/day, peroral administered 4 days after infection for 4 days; type: functional, organism-based; method in brief: as §4
Mus musculus = assay: Mortality rate in Plasmodium vinckei petteri infected mice (Mus musculus) at 50 mg/kg, subcutaneously; type: functional, organism-based; design: dose 50 mg/kg
Method in brief: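 Subacute toxicity: P. vinckei petteri-infected mice dosed on four consecutive days (day 0–3) at 10, 25 or 50 mg/kg/day p.o., i.p. or s.c. Five mice per dose and route.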

Plasmodium falciparum [18] = assay: Antimalarial activity against chloroquine-sensitive Plasmodium falciparum Nigeria; type: functional, organism-based, Nigerian; method in brief: as §5

Work on `COc1cc(NC(C)CCCNC2CCC3(CC2)OO[C@@]2(C)CCC(C(C)C)=C[C@H]2O3)c2ncccc2c1` (stereo partly drawn) yielded an IC50 (Plasmodium falciparum [1]) of 57 nM, an IC50 (Plasmodium falciparum [2]) of 46 nM and an IC50 (Plasmodium falciparum [3]) of 43 nM.

In the case of `CCN(CC)CCCC(C)Nc1ccnc2cc(Cl)ccc12` (stereo not drawn) [CHLOROQUINE], the IC50 [4] is reported as 50000 nM, the CD50 [5] is reported as 3 mg/kg/day and the CD90 [5] is reported as 5 mg/kg/day. It also gave an ED50 [5] of 3 mg/kg/day and an ED90 [5] of 5 mg/kg/day.

With `O=C1C(O)=C([C@H]2CC[C@H](c3ccc(Cl)cc3)CC2)C(=O)c2ccccc21` [ATOVAQUONE] the IC50 (Plasmodium falciparum [1]) was 24000 nM, the IC50 (Plasmodium falciparum [2]) was 50400 nM and the IC50 (Plasmodium falciparum [3]) was 4.6 nM.

For `C[C@@H]1CC[C@H]2[C@@H](C)C(=O)O[C@@H]3O[C@@]4(C)CC[C@@H]1[C@]32OO4` [ARTEMISININ], the IC50 [4] was > 35000 nM, the ED50 ([6]; Plasmodium vinckei, ip, read-out: ED50) was 4 mg/kg/day and the ED90 ([6]; Plasmodium vinckei, ip, read-out: ED90) was > 5 mg/kg/day. The Activity [7] was “Active”, the IC50 (Plasmodium falciparum [8]; Plasmodium falciparum, F32) was 6 nM and the “Ratio IC50” value [9] was 4370. The IC50 (Plasmodium falciparum [10]; Plasmodium falciparum, FcM29) was 8 nM, the IC50 (Plasmodium falciparum [11]; Plasmodium falciparum, FcB1) was 5 nM and the CD50 [5] was 7 mg/kg/day. The CD90 [5] was 23 mg/kg/day, the ED50 [5] was 5 mg/kg/day and the ED90 [5] was 23 mg/kg/day. For the same compound, the CD50 [12] was >25 mg/kg/day, the CD90 [12] was >25 mg/kg/day and the ED50 ([12]; Plasmodium vinckei, po) was 17 mg/kg/day. For the same compound, the ED90 ([12]; Plasmodium vinckei, po) was 30 mg/kg/day, the CD50 [13] was >10 mg/kg/day and the CD90 [13] was >10 mg/kg/day. For the same compound, the ED50 ([13]; Plasmodium vinckei, sc) was 3.2 mg/kg/day, the ED90 ([13]; Plasmodium vinckei, sc) was 8 mg/kg/day and the IC50 (Plasmodium falciparum [14]) was 15 nM. The CD50 [15] was 75 mg/kg/day, the CD90 [15] was >100 mg/kg/day and the ED50 ([15]; Plasmodium yoelii, po) was 16 mg/kg/day. It also gave an ED90 ([15]; Plasmodium yoelii, po) of 27 mg/kg/day.

For `CC(C)C1=C[C@H]2OC3(CCC(NCCNc4ccnc5cc(Cl)ccc45)CC3)OO[C@@]2(C)CC1` (stereo partly drawn), the Ratio LD50/ED50 [16] was 100, the Activity [17] was “Active” and the Activity (Mus musculus) was “inactive”.

Compound `CC(C)C1=C[C@H]2OC3(CCC(NCCNc4ccnc5cc(Cl)ccc45)CC3)OO[C@@]2(C)CC1` (stereo in doubt; form 1) has an IC50 (Plasmodium falciparum [10]) of 29 nM and an IC50 (Plasmodium falciparum [11]) of 49 nM.

Work on `CC(C)C1=C[C@H]2OC3(CCC(NCCNc4ccnc5cc(Cl)ccc45)CC3)OO[C@@]2(C)CC1.O=C(O)CC(O)(CC(=O)O)C(=O)O` (stereo in doubt; form 10) yielded a CD50 [6] of 7 mg/kg/day, an ED50 [6] of 7 mg/kg/day and an ED90 [6] of 2.5 mg/kg/day.

In the case of `CC(C)C1=C[C@H]2OC3(CCC(NCCNc4ccnc5cc(Cl)ccc45)CC3)OO[C@@]2(C)CC1` (stereo in doubt; form 2), the IC50 (Plasmodium falciparum [10]) is reported as 32 nM and the IC50 (Plasmodium falciparum [11]) is reported as 48 nM.

In the case of `COc1cc(NC(C)CCCN)c2ncccc2c1` (stereo not drawn) [PRIMAQUINE], the IC50 (Plasmodium falciparum [1]) is reported as 4580 nM, the IC50 (Plasmodium falciparum [2]) is reported as 1540 nM and the IC50 (Plasmodium falciparum [3]) is reported as 1320 nM.

In the case of `CC(C)C1=C[C@H]2OC3(CCC(NCCNc4ccnc5cc(Cl)ccc45)CC3)OO[C@@]2(C)CC1` (stereo in doubt; form 6) [TRIOXAQUINE 3], the IC50 (Plasmodium falciparum [8]) is reported as 18 nM, the IC50 (Plasmodium falciparum [10]) is reported as 18 nM and the IC50 (Plasmodium falciparum [11]) is reported as 26 nM. The IC50 (Plasmodium falciparum [18]) was 18 nM.

Source: ChEMBL document CHEMBL1147097, “Trioxaquines are new antimalarial agents active on all erythrocytic forms, including gametocytes” (Antimicrob Agents Chemother, 2007)
